Results reported in ChEMBL document CHEMBL1131611, “N-(Iodopropenyl)-octahydrobenzo[f]- and -[g]quinolines: synthesis and adrenergic and dopaminergic activity studies” (J Med Chem, 1998).

Columns and labels:
Assay type in all cases: cell membranes, Membrane; call rule not given here
[1] = target: T1, Adrenergic receptor alpha-2 (Rattus norvegicus, UniProt P22086+P19328+P22909); assay: Displacement of [3H]rauwolscine from Alpha-2 adrenergic receptor of rat cortical membranes
T1 sequence (P22086 whole entry): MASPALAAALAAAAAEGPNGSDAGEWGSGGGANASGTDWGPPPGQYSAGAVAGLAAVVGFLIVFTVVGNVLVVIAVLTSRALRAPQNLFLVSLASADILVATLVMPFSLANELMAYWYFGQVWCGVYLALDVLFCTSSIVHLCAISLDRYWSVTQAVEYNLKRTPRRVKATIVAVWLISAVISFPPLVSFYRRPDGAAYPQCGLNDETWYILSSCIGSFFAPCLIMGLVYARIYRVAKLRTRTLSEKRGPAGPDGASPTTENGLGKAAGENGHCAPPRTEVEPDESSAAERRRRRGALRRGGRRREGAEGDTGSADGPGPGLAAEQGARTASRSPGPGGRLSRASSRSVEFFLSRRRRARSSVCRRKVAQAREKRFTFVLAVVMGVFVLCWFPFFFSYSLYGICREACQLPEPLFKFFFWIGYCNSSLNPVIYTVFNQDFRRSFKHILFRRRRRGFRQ
T1 sequence (P19328 whole entry): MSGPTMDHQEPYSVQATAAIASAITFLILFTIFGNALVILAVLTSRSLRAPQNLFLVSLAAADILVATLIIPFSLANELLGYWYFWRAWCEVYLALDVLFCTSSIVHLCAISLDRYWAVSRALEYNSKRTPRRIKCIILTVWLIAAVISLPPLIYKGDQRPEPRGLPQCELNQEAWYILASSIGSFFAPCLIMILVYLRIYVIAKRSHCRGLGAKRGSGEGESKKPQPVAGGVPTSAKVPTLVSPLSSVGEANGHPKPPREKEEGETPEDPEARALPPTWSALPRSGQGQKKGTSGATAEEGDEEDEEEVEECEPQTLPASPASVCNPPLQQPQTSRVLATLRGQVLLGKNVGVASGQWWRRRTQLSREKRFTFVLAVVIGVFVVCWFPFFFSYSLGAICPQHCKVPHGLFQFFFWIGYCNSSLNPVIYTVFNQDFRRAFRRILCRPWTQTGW
T1 sequence (P22909 whole entry): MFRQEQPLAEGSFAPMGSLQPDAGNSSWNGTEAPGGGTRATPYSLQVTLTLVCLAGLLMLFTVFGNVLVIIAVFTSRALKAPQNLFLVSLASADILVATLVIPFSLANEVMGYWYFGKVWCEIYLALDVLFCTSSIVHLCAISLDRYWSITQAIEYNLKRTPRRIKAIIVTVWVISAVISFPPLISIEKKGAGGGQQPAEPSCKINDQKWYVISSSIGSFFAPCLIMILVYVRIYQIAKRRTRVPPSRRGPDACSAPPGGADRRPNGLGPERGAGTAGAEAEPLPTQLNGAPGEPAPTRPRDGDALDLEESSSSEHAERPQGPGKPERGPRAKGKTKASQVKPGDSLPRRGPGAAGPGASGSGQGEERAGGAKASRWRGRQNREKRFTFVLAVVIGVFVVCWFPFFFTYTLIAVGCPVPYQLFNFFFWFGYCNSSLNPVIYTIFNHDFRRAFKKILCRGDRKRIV

D(2) dopamine receptor [2] = target: T2, D(2) dopamine receptor (Rattus norvegicus, UniProt P61169); assay: Displacement of [3H]spiroperidol from Dopamine receptor D2 of rat striatal membranes
In short: (§1)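 Competition radioligand binding in rat striatal membranes: D2 sites labelled with [3H]spiroperidol and D1 sites with [3H]SCH-23390. Inhibition of specific binding was measured. Three experiments, each in duplicate. Compounds were tested up to 5 μM, and those without binding at that level were scored not active.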

D(1A) dopamine receptor [3] = target: T3, D(1A) dopamine receptor (Rattus norvegicus, UniProt P18901); assay: Inhibition of specific binding of [3H]-SCH- 23390 to Dopamine receptor D1 in rat striatal membranes; NA= Not active up to a concentration of 5 uM; in short: as §1
D(1A) dopamine receptor [4] = target: T3, D(1A) dopamine receptor; assay: Displacement of [3H]-SCH- 23390 from Dopamine receptor D1 of rat striatal membranes; in short: as §1
D(2) dopamine receptor [5] = target: T2, D(2) dopamine receptor; assay: Inhibition of specific binding of [3H]spiroperidol to Dopamine receptor D2 in rat striatal membranes; in short: as §1
[6] = target: T4, Adrenergic receptor alpha-1 (Rattus norvegicus, UniProt P15823+P23944+P43140); assay: Displacement of [3H]prazosin from Alpha-1 adrenergic receptor of rat cortical membranes
T4 sequence (P15823 whole entry): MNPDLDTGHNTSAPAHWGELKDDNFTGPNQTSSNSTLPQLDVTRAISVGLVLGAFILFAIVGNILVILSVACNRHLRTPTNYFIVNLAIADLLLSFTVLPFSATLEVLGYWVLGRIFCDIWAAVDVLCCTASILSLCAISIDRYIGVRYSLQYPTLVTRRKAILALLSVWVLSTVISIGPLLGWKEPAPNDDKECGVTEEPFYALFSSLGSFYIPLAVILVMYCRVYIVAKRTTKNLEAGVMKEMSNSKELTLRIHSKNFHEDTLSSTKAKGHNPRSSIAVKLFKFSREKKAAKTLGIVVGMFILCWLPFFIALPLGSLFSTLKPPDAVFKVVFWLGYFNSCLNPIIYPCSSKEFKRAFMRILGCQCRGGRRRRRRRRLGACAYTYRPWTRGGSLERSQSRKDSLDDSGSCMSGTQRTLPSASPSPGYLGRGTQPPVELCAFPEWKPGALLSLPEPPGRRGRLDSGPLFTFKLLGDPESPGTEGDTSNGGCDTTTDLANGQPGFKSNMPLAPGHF
T4 sequence (P23944 whole entry): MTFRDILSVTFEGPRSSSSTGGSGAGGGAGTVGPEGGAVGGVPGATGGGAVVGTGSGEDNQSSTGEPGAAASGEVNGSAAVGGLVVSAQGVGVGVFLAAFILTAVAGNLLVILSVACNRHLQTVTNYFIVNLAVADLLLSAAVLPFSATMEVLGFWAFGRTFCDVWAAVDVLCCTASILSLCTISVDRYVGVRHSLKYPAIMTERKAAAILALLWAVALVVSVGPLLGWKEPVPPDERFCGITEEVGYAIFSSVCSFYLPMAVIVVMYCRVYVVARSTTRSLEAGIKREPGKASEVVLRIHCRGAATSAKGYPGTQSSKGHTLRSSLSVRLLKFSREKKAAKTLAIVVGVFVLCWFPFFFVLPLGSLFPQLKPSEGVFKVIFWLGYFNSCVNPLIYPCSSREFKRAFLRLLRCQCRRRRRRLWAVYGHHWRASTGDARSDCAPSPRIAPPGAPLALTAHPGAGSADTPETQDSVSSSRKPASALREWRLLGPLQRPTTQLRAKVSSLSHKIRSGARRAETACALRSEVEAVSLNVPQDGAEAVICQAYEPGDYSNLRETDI
T4 sequence (P43140 whole entry): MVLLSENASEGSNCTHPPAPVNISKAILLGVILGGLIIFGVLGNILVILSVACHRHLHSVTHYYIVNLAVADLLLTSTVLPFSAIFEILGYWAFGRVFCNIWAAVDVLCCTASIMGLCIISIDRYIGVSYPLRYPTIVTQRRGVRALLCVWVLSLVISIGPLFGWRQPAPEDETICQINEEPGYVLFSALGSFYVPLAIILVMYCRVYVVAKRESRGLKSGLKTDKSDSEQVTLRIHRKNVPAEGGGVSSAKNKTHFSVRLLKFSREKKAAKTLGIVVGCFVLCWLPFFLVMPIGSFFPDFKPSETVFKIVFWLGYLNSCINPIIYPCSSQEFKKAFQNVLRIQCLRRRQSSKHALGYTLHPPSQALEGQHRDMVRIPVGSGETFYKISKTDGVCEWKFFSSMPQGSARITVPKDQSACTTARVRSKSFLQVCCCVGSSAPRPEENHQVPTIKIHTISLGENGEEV

[7] = target: T1, Adrenergic receptor alpha-2; assay: Inhibition of specific binding of [3H]rauwolscine to Alpha-2 adrenergic receptor in rat cortical membranes
D(1A) dopamine receptor [8] = target: T3, D(1A) dopamine receptor; assay: Inhibition of specific binding of [3H]-SCH- 23390 to Dopamine receptor D1 in rat striatal membranes; Not active up to a concentration of 5 uM; in short: as §1

T2 sequence (P61169 whole entry): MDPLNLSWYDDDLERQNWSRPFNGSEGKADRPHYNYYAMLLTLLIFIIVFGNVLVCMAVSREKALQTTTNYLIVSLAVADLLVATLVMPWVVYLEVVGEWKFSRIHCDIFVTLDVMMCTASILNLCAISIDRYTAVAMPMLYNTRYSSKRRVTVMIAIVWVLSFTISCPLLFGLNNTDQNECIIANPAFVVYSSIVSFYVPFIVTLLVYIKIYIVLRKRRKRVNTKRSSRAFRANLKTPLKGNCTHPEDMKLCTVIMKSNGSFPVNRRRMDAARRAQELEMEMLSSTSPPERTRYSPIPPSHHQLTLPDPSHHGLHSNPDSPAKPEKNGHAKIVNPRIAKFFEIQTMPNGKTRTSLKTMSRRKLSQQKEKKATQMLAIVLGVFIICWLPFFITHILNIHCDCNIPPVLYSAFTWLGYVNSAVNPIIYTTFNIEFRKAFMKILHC
T3 sequence (P18901 whole entry): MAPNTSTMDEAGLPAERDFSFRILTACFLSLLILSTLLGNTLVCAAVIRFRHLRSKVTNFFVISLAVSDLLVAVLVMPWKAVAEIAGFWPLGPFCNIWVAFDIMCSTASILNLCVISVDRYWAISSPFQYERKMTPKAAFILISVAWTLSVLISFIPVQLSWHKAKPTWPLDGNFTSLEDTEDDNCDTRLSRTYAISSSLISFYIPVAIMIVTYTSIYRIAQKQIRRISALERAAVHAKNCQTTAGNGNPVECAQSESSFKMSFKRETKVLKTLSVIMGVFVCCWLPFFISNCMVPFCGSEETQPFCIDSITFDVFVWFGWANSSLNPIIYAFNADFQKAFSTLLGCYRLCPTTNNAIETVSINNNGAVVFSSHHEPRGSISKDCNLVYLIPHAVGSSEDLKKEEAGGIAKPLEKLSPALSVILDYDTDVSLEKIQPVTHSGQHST

| Structure (SMILES) | IC50 [1] [nM] | IC50 (D(2) dopamine receptor [2]) | IC50 (D(1A) dopamine receptor [3]) | IC50 (D(1A) dopamine receptor [4]) [nM] | IC50 (D(2) dopamine receptor [5]) [nM] | IC50 [6] [nM] | IC50 [7] [nM] | IC50 (D(1A) dopamine receptor [8]) |
| --- | --- | --- | --- | --- | --- | --- | --- | --- |
| C#CCN1CCC[C@@H]2c3ccccc3CC[C@H]21 | 160 | Not Active | Not Active | – | – | – | – | – |
| Oc1cccc2c1CC1CCCN(C/C=C/I)C1C2 (stereo not given) | 0.5 | – | – | 120 | 490 | 54 | – | – |
| C#CCN1CCCC2Cc3c(cccc3OC)CC21 (stereo not given) | 197 | Not Active | Not Active | – | – | 1850 | – | – |
| COc1cccc2c1CC1CCCNC1C2 (stereo not given) | 67.5 | Not Active | Not Active | – | – | 2200 | – | – |
| Oc1cccc2c1CC[C@@H]1[C@@H]2CCCN1C/C=C/I | – | Not Active | – | 1130 | – | 225 | 47 | – |
| c1ccc2c(c1)CC1CCCNC1C2 (stereo not given) | – | Not Active | – | – | – | – | 130 | Not Active |
| C#CCN1CCCC2Cc3ccccc3CC21 (stereo not given) | 142 | Not Active | – | – | – | 1300 | – | Not Active |
| C#CCN1CCCC2Cc3c(O)cccc3CC21 (stereo not given) | 251 | – | – | 700 | 5110 | 209 | – | – |
| I/C=C/CN1CCCC2Cc3ccccc3CC21 (stereo not given) | 33 | Not Active | – | 220 | – | 274 | – | – |
| c1ccc2c(c1)CC[C@H]1NCCC[C@H]21 | 154 | Not Active | Not Active | – | – | – | – | – |
| COc1cccc2c1CC[C@H]1NCCC[C@H]21 | – | Not Active | Not Active | – | – | – | 55 | – |
| C#CCN1CCC[C@@H]2c3cccc(O)c3CC[C@H]21 | – | Not Active | – | – | – | – | 49 | Not Active |
| NC1CCc2cc(O)c(O)cc2C1 (stereo not given) | – | – | – | – | 700 | – | – | – |
| I/C=C/CN1CCC[C@@H]2c3ccccc3CC[C@H]21 | – | Not Active | – | 1900 | – | 253 | 128 | – |
| COc1cccc2c1CC1CCCN(C/C=C/I)C1C2 (stereo not given) | 226 | Not Active | – | 80 | – | 43 | – | – |
| C#CCN1CCC[C@@H]2c3cccc(OC)c3CC[C@H]21 | – | Not Active | Not Active | – | – | 497 | 196 | – |
| COc1cccc2c1CC[C@@H]1[C@@H]2CCCN1C/C=C/I | – | Not Active | – | 270 | – | 508 | 18 | – |
